Test results as given in ChEMBL document CHEMBL3112531, “Synthesis and evaluation of 4-(2-pyrimidinylamino) benzamides inhibitors of hedgehog signaling pathway” (Bioorg Med Chem Lett, 2014).
One block for each molecule: values may come before it.

What was measured:
[1] = Inhibition of hedgehog signaling pathway in mouse NIH/3T3 cells by Gli1-luciferase reporter gene assay; type: cell-based; settings: NIH3T3
[2] = AUC in Sprague-Dawley rat at 1 mg/kg, iv; type: ADME, organism-based; parameters: dose 1 mg/kg, route intravenous; settings: plasma
Method in brief: (§1)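 SD rats given a single 1 mg/kg iv dose in 5% DMA + 5% Tween-80. Plasma concentration–time data were analysed by a noncompartmental approach.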

[3] = AUC in Sprague-Dawley rat at 5 mg/kg, po; type: ADME, organism-based; parameters: dose 5 mg/kg, route oral; settings: plasma
Method in brief: (§2)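 SD rats dosed orally at 5 mg/kg in 0.5% HPMC + 0.3% Tween-80 (pH 2.8). Blood samples (n = 3) were centrifuged at 4000 rpm for 5 min at 4 °C. Plasma concentration–time data were analysed noncompartmentally.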

Rattus norvegicus [4] = experiment: Volume of distribution at steady state in Sprague-Dawley rat at 5 mg/kg, po; type: ADME, organism-based; parameters: dose 5 mg/kg, route oral; settings: in vivo; method in brief: as §2
[5] = Half life in Sprague-Dawley rat at 5 mg/kg, po; type: ADME, organism-based; parameters: dose 5 mg/kg, route oral; settings: in vivo; method in brief: as §2
[6] = Half life in Sprague-Dawley rat at 1 mg/kg, iv; type: ADME, organism-based; parameters: dose 1 mg/kg, route intravenous; settings: in vivo; method in brief: as §1
[7] = Clearance in Sprague-Dawley rat at 5 mg/kg, po; type: ADME, organism-based; parameters: dose 5 mg/kg, route oral; settings: in vivo; method in brief: as §2
[8] = Mean residence time (0 to t) in Sprague-Dawley rat at 5 mg/kg, po; type: ADME, organism-based; parameters: dose 5 mg/kg, route oral; settings: in vivo; method in brief: as §2
Rattus norvegicus [9] = experiment: (§3) Volume of distribution at steady state in Sprague-Dawley rat at 1 mg/kg, iv; type: ADME, organism-based; parameters: dose 1 mg/kg, route intravenous; settings: in vivo; method in brief: as §1
[10] = Cmax in Sprague-Dawley rat at 1 mg/kg, iv; type: ADME, organism-based; parameters: dose 1 mg/kg, route intravenous; settings: in vivo; method in brief: as §1
[11] = Cmax in Sprague-Dawley rat at 5 mg/kg, po; type: ADME, organism-based; parameters: dose 5 mg/kg, route oral; settings: in vivo; method in brief: as §2
Rattus norvegicus [12] = experiment: (§4) Mean residence time (0 to t) in Sprague-Dawley rat at 1 mg/kg, iv; type: ADME, organism-based; parameters: dose 1 mg/kg, route intravenous; settings: in vivo; method in brief: as §1
[13] = Ratio of GDC-0449 IC50 to compound IC50 for hedgehog signaling pathway in mouse NIH/3T3 cells by Gli1-luciferase reporter gene assay; type: cell-based
[14] = Oral bioavailability in Sprague-Dawley rat at 5 mg/kg; type: ADME, organism-based; settings: in vivo
Method in brief: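 Oral dosing of SD rats at 5 mg/kg in 0.5% HPMC + 0.3% Tween-80 (pH 2.8), with blood samples n = 3, alongside iv dosing at 1 mg/kg in 5% DMA + 5% Tween-80. Plasma concentration–time data were analysed noncompartmentally.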

[15] = as §3; type: ADME, organism-based; parameters: dose 1 mg/kg, route intravenous; settings: Sprague-Dawley, in vivo, read-out: Vdss; method in brief: as §1
[16] = Clearance in Sprague-Dawley rat at 1 mg/kg, iv; type: ADME, organism-based; parameters: dose 1 mg/kg, route intravenous; settings: in vivo; method in brief: as §1
[17] = as §4; type: ADME, organism-based; parameters: dose 1 mg/kg, route intravenous; settings: Sprague-Dawley, in vivo; method in brief: as §1

IC50 [1]: 21.2 nM
Structure (SMILES): Cc1ccc(CN2CCC(O)CC2)cc1NC(=O)c1ccc(Nc2ncc(C)c(-c3cnn(C)c3)n2)cc1

IC50 [1]: 0.77 nM
Structure (SMILES): CCN1CCN(Cc2ccc(C)c(NC(=O)c3ccc(Nc4ncc(C)c(-c5ccc(OC(F)(F)F)cc5)n4)cc3)c2)CC1

IC50 [1]: 0.23 nM
Structure (SMILES): CCN(CC)Cc1ccc(C)c(NC(=O)c2ccc(Nc3ncc(C)c(-c4ccc(OC(F)(F)F)cc4)n3)cc2)c1

IC50 [1]: 2 nM
Structure (SMILES): Cc1ccc(CN2CCNC(=O)C2)cc1NC(=O)c1ccc(Nc2ncc(C)c(-c3ccc(OC(F)(F)F)cc3)n2)cc1

IC50 [1]: 17.5 nM
Structure (SMILES): CCCN(C)Cc1ccc(C)c(NC(=O)c2ccc(Nc3ncc(C)c(-c4cnn(C)c4)n3)cc2)c1

AUC [2]: 1300 ng·h/mL | AUC [3]: 2400 ng·h/mL | Vdss (Rattus norvegicus [4]): 16.3 L/kg | half-life [5]: 5.8 h | half-life [6]: 7.2 h | CL/F [7]: 32.8 mL/min/kg | MRT last [8]: 6.6 h | Vdss (Rattus norvegicus [9]): 7.4 L/kg | Cmax [10]: 1200 ng/mL | Cmax [11]: 280 ng/mL | IC50 [1]: 0.53 nM | MRT (Rattus norvegicus [12]): 4.1 h | bioavailability [14]: 46.3%
Structure (SMILES): Cc1ccc(CN2CCOCC2)cc1NC(=O)c1ccc(Nc2ncc(C)c(-c3ccc(OC(F)(F)F)cc3)n2)cc1
Ratio IC50 [13]: 7

IC50 [1]: 8.4 nM
Structure (SMILES): Cc1ccc(CN2C[C@@H](C)O[C@@H](C)C2)cc1NC(=O)c1ccc(Nc2ncc(C)c(-c3cnn(C)c3)n2)cc1

IC50 [1]: 19.5 nM
Structure (SMILES): Cc1ccc(CN2CCC(N3CCCCC3)CC2)cc1NC(=O)c1ccc(Nc2ncc(C)c(-c3ccc(OC(F)(F)F)cc3)n2)cc1

IC50 [1]: 10 nM
Structure (SMILES): Cc1ccc(CN2CCN(C)CC2)cc1NC(=O)c1ccc(Nc2ncc(C)c(-c3cnn(C)c3)n2)cc1

half-life [6]: 1.6 h | IC50 [1]: 7.2 nM
Structure (SMILES): CS(=O)(=O)c1ccc(C(=O)Nc2ccc(Cl)c(-c3ccccn3)c2)c(Cl)c1 [VISMODEGIB]

IC50 [1]: 0.44 nM
Structure (SMILES): Cc1ccc(CN2CCC(O)CC2)cc1NC(=O)c1ccc(Nc2ncc(C)c(-c3ccc(OC(F)(F)F)cc3)n2)cc1

IC50 [1]: 1 nM
Structure (SMILES): Cc1ccc(CN2CCCCC2)cc1NC(=O)c1ccc(Nc2ncc(C)c(-c3ccc(OC(F)(F)F)cc3)n2)cc1
Ratio IC50 [13]: 7

IC50 [1]: 9.2 nM
Structure (SMILES): Cc1ccc(CN2CCCC2)cc1NC(=O)c1ccc(Nc2ncc(C)c(-c3cnn(C)c3)n2)cc1

IC50 [1]: 1.1 nM
Structure (SMILES): Cc1ccc(CNc2ccccc2)cc1NC(=O)c1ccc(Nc2ncc(C)c(-c3ccc(OC(F)(F)F)cc3)n2)cc1

IC50 [1]: 3.9 nM
Structure (SMILES): Cc1ccc(CN2CCC[C@@H]2CN2CCCC2)cc1NC(=O)c1ccc(Nc2ncc(C)c(-c3ccc(OC(F)(F)F)cc3)n2)cc1

IC50 [1]: 35.3 nM
Structure (SMILES): Cc1ccc(CN(C)CCCN(C)C)cc1NC(=O)c1ccc(Nc2ncc(C)c(-c3ccc(OC(F)(F)F)cc3)n2)cc1

IC50 [1]: 10.5 nM
Structure (SMILES): Cc1ccc(CN2CC3CCN(C)C3C2)cc1NC(=O)c1ccc(Nc2ncc(C)c(-c3ccc(OC(F)(F)F)cc3)n2)cc1 (centres undefined)

IC50 [1]: 1.6 nM
Structure (SMILES): Cc1ccc(CNC2CCCC2)cc1NC(=O)c1ccc(Nc2ncc(C)c(-c3ccc(OC(F)(F)F)cc3)n2)cc1

IC50 [1]: 1.6 nM
Structure (SMILES): Cc1ccc(CN2CC3CCCC3C2)cc1NC(=O)c1ccc(Nc2ncc(C)c(-c3ccc(OC(F)(F)F)cc3)n2)cc1 (centres undefined)

IC50 [1]: 0.45 nM
Structure (SMILES): Cc1ccc(CN2CCN(C)CC2)cc1NC(=O)c1ccc(Nc2ncc(C)c(-c3ccc(OC(F)(F)F)cc3)n2)cc1

IC50 [1]: 0.47 nM
Structure (SMILES): Cc1ccc(CN(CCO)CCO)cc1NC(=O)c1ccc(Nc2ncc(C)c(-c3ccc(OC(F)(F)F)cc3)n2)cc1

IC50 [1]: 2.4 nM
Structure (SMILES): Cc1ccc(CN2CCCc3ccccc32)cc1NC(=O)c1ccc(Nc2ncc(C)c(-c3ccc(OC(F)(F)F)cc3)n2)cc1

IC50 [1]: 1.5 nM
Structure (SMILES): Cc1ccc(CN2CCc3sccc3C2)cc1NC(=O)c1ccc(Nc2ncc(C)c(-c3ccc(OC(F)(F)F)cc3)n2)cc1

AUC [2]: 710 ng·h/mL | half-life [6]: 1 h | Vd [15]: 2.1 L/kg | Cmax [10]: 840 ng/mL | clearance [16]: 23.3 mL/min/kg | IC50 [1]: 0.68 nM | MRT last [17]: 1.2 h
Structure (SMILES): Cc1ccc(CN2CCOCC2)cc1NC(=O)c1ccc(Nc2ncc(C)c(-c3ccccc3)n2)cc1

AUC [2]: 1200 ng·h/mL | AUC [3]: 3800 ng·h/mL | Vdss (Rattus norvegicus [4]): 2.9 L/kg | half-life [5]: 1.4 h | half-life [6]: 0.8 h | CL/F [7]: 23.9 mL/min/kg | MRT last [8]: 2.4 h | Vd [15]: 0.9 L/kg | Cmax [10]: 2100 ng/mL | Cmax [11]: 1500 ng/mL | clearance [16]: 14.3 mL/min/kg | IC50 [1]: 1.3 nM | MRT last [17]: 0.81 h | bioavailability [14]: 63.6%
Structure (SMILES): Cc1ccc(CN2CCOCC2)cc1NC(=O)c1ccc(Nc2ncc(C)c(-c3cnn(C)c3)n2)cc1
